According to PubChem BioAssay AID588744 (Vanderbilt Specialized Chemistry Center, 2011):
Blank lines part the entries; values can stand above or below the molecule they belong to. Calls of active or inactive are those of the source.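 Rule for the calls: active = compounds whose response rose with dose, given a half-maximal potency and peak effect versus acetylcholine; inactive = the rest.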

Molecular target: Muscarinic acetylcholine receptor M1 (Homo sapiens) (UniProt P11229)
Assay: M1 positive allosteric modulation, counter-screen, dose response, counter-screen for M4 PAM project, human, CHO cells, calcium fluorescence (AID 588744)
Conditions: CHO hM1 calcium mobilization, Fluo-4 fluorescence
Outline: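 System: hM1-expressing CHO cells with Fluo-4 / Probe or stimulus: acetylcholine at EC20, then acetylcholine at EC80 / Incubation: 144 s compound pretreatment, 86 s EC20–EC80 gap, 37 °C / Measured by: Fluo-4 calcium fluorescence / Read-out: % of 1 mM ACh maximum and EC50 / Benchmarks: 1 mM acetylcholine maximum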

Sequence of Muscarinic acetylcholine receptor M1 (Homo sapiens) (P11229 whole entry, looked up): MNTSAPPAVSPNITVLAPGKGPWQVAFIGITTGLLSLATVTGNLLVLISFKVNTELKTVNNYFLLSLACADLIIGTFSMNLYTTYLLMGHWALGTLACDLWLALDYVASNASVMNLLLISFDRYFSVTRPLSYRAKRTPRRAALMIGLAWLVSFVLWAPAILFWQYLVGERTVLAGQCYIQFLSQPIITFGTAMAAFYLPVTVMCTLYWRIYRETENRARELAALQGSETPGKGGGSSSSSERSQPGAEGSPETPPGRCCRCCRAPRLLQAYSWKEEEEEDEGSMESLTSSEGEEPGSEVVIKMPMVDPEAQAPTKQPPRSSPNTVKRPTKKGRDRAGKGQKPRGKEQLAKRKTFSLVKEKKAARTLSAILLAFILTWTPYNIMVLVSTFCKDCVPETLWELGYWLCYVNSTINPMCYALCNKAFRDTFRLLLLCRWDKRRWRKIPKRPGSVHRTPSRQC

Structure (SMILES): Cc1nc2sc(C(=O)NCCc3ccncc3)c(N)c2c(C)c1Cl
- % ACh max response (at 30 µM (top of the series)): inactive

Structure (SMILES): Cc1nc2sc(C(=O)NCc3nccs3)c(N)c2c(C)c1Cl
- % ACh max response (at 30 µM (top of the series)): inactive

Structure (SMILES): Cc1nc2sc(C(=O)NC3CC3)c(N)c2c(C)c1Cl
- EC50: 0.969 µM

Structure (SMILES): Cc1nc2sc(C(=O)NCc3ccncn3)c(N)c2c(C)c1Cl
- % ACh max response (at 30 µM (top of the series)): inactive

Results, then the molecule that gave them:

- % ACh max response (at 45.3 µM (top of the series)): inactive
Structure (SMILES): Cc1nc2sc(C(=O)NCc3ccncc3)c(N)c2c(C)c1Cl

- % ACh max response (at 30 µM (top of the series)): inactive
Structure (SMILES): Cc1nc2sc(C(=O)NCc3cccc(F)c3F)c(N)c2c(C)c1Cl

- % ACh max response (at 37.4 µM (top of the series)): inactive
Structure (SMILES): Cc1nc2sc(C(=O)NCc3ccccc3)c(N)c2c(C)c1Cl

- % ACh max response (at 45.3 µM (top of the series)): inactive
Structure (SMILES): Cc1nc2sc(C(=O)NCc3cccnc3)c(N)c2c(C)c1Cl

- % ACh max response (at 36.8 µM (top of the series)): inactive
Structure (SMILES): Cc1nc2sc(C(=O)NCc3ccc4c(c3)OCO4)c(N)c2c(C)c1Cl
